ChEMBL document CHEMBL1136923, “Highly potent, orally available anti-inflammatory broad-spectrum chemokine inhibitors” (J Med Chem, 2009)

Experiments:
[1] = molecular target: T1, C5a anaphylatoxin chemotactic receptor 1 (Homo sapiens) (UniProt P21730); experiment: Antagonist activity at C5a receptor in human PMNC assessed as inhibition of C5a-induced chemotaxis at 0.01 nM after 2 hrs by microtiter format trans-well migration assay; assay type: functional
T1 sequence (whole entry): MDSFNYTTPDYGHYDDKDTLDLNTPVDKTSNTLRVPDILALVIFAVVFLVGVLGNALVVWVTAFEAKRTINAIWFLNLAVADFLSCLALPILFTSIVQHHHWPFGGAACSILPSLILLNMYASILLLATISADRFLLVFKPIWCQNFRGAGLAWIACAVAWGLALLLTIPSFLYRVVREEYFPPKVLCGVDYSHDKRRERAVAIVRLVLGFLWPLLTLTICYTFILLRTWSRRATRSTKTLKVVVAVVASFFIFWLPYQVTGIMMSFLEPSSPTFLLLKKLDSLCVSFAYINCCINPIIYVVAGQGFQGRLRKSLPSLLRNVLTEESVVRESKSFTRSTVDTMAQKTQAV
How it was run: (§1)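 Microtiter trans-well migration assay in Gey's balanced salt solution with 1 mg/mL endotoxin-free BSA, no fetal calf serum. Migration ran 2 h at 37 °C. Compounds dissolved in DMSO and added to both top and bottom compartments, final DMSO 1%.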

THP-1 [2] = experiment: Endogenous chemoattractant activity at human THP1 cells assessed as cell migration at 1000 uM after 2 hrs by microtiter format trans-well migration assay; assay type: functional
THP-1 [3] = experiment: Toxicity in human THP1 cells assessed as change in cell size at 10 nM by forward scatter flow cytometry relative to control; assay type: cell-based; details: thp-1, 0.01 µM
[4] = molecular target: C-C chemokine receptor type 2 (Homo sapiens) (UniProt P41597); experiment: Antagonist activity at CCR2 in human THP1 cells assessed as inhibition of CCL2-induced chemotaxis at 1 nM after 2 hrs by microtiter format trans-well migration assay; assay type: functional, cell-based; details: THP-1; how it was run: as §1
[5] = molecular target: T2, C-C chemokine receptor type 1 (Homo sapiens) (UniProt P32246); experiment: Antagonist activity at CCR1 in human THP1 cells assessed as inhibition of CCL3-induced chemotaxis at 0.1 nM after 2 hrs by microtiter format trans-well migration assay; assay type: functional, cell-based; details: THP-1; how it was run: as §1
T2 sequence (whole entry): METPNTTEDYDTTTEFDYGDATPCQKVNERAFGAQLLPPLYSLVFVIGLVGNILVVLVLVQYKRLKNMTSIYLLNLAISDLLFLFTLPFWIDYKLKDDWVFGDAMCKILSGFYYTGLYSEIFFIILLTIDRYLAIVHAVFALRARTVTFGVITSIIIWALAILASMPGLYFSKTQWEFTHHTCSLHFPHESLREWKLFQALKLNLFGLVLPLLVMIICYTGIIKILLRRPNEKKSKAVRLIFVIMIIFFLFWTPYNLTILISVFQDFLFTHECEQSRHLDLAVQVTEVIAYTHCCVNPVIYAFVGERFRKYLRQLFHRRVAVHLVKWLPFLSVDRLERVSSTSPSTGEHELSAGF

[6] = Antagonist activity at Interleukin-8 receptor in human PMNC assessed as inhibition of CXCL8-induced chemotaxis at 100 nM after 2 hrs by microtiter format trans-well migration assay; assay type: functional; how it was run: as §1
[7] = Antagonist activity at Interleukin-8 receptor in human PMNC assessed as inhibition of CXCL8-induced chemotaxis at 1000 nM after 2 hrs by microtiter format trans-well migration assay; assay type: functional; how it was run: as §1
[8] = molecular target: C-X-C chemokine receptor type 4 (Homo sapiens) (UniProt P61073); experiment: Antagonist activity at CXCR4 in human THP1 cells assessed as inhibition of CXCL12-induced chemotaxis at 1000 nM after 2 hrs by microtiter format trans-well migration assay; assay type: functional, cell-based; details: THP-1; how it was run: as §1
[9] = molecular target: C-X-C chemokine receptor type 4 (Homo sapiens) (UniProt P61073); experiment: Antagonist activity at CXCR4 in human THP1 cells assessed as inhibition of CXCL12-induced chemotaxis at 100 nM after 2 hrs by microtiter format trans-well migration assay; assay type: functional, cell-based; details: THP-1; how it was run: as §1
Mus musculus [10] = experiment: Antiinflammatory activity in mouse assessed as inhibition of LPS-induced TNFalpha upregulation at 0.0025 mg, sc measured 2 hrs after LPS challenge; assay type: functional
How it was run: (§2)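 Murine sublethal endotoxemia: LPS given intraperitoneally, with serum TNF-α measured 2 h after the LPS injection as the end point. Compound was given subcutaneously or orally. Vehicle was 0.6% DMSO and 1% carboxymethylcellulose (final concentrations) in sterile water. Effect is reported as % relative to control.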

Mus musculus [11] = experiment: Antiinflammatory activity in mouse assessed as inhibition of LPS-induced TNFalpha upregulation at 0.0075 mg, po measured 2 hrs after LPS challenge; assay type: functional; how it was run: as §2
Mus musculus [12] = experiment: Antiinflammatory activity in mouse assessed as inhibition of LPS-induced TNFalpha upregulation at 0.025 ug, sc measured 2 hrs after LPS challenge; assay type: functional; how it was run: as §2
[13] = molecular target: C-C chemokine receptor type 5 (Homo sapiens) (UniProt P51681); experiment: Antagonist activity at CCR5 in human THP1 cells assessed as inhibition of CCL5-induced chemotaxis at 0.1 nM after 2 hrs by microtiter format trans-well migration assay; assay type: functional, cell-based; details: THP-1; how it was run: as §1
Mus musculus [14] = experiment: Antiinflammatory activity in sc dosed mouse assessed as inhibition of LPS-induced TNFalpha upregulation measured 2 hrs after LPS challenge relative to control; assay type: functional
How it was run: (§3)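 Murine sublethal LPS endotoxemia screen. LPS is injected intraperitoneally and serum TNF-α is measured 2 h later as the end point. Compound is given subcutaneously or orally in a vehicle of 0.6% DMSO plus 1% carboxymethylcellulose (final concentrations) in sterile water. Values are % relative to control.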

Mus musculus [15] = experiment: Antiinflammatory activity in mouse assessed as inhibition of LPS-induced TNFalpha upregulation at 830 pg, sc measured 2 hrs after LPS challenge; assay type: functional; how it was run: as §3
Mus musculus [16] = experiment: Antiinflammatory activity in mouse assessed as inhibition of LPS-induced TNFalpha upregulation at 0.075 ug, sc measured 2 hrs after LPS challenge; assay type: functional; how it was run: as §2
[17] = molecular target: C-X-C chemokine receptor type 4 (Homo sapiens) (UniProt P61073); experiment: Antagonist activity at CXCR4 in human THP1 cells assessed as inhibition of CXCL12-induced chemotaxis at 10 nM after 2 hrs by microtiter format trans-well migration assay; assay type: functional, cell-based; details: THP-1; how it was run: as §1
[18] = molecular target: T1, C5a anaphylatoxin chemotactic receptor 1 (Homo sapiens); experiment: Antagonist activity at C5a receptor in human PMNC assessed as inhibition of C5a-induced chemotaxis after 2 hrs by microtiter format trans-well migration assay; assay type: functional; how it was run: as §1
[19] = Antagonist activity at Interleukin-8 receptor in human PMNC assessed as inhibition of CXCL8-induced chemotaxis at 10 nM after 2 hrs by microtiter format trans-well migration assay; assay type: functional; how it was run: as §1
[20] = molecular target: C-C chemokine receptor type 2 (Homo sapiens) (UniProt P41597); experiment: Antagonist activity at CCR2 in human THP1 cells assessed as inhibition of CCL2-induced chemotaxis after 2 hrs by microtiter format trans-well migration assay; assay type: functional, cell-based; details: THP-1; how it was run: as §1
[21] = molecular target: C-C chemokine receptor type 2 (Homo sapiens) (UniProt P41597); experiment: Antagonist activity at CCR2 in human THP1 cells assessed as inhibition of CCL2-induced chemotaxis at 0.1 nM after 2 hrs by microtiter format trans-well migration assay; assay type: functional, cell-based; details: THP-1; how it was run: as §1
[22] = Antagonist activity at Interleukin-8 receptor in human PMNC assessed as inhibition of CXCL8-induced chemotaxis at 0.01 nM after 2 hrs by microtiter format trans-well migration assay; assay type: functional; how it was run: as §1
Mus musculus [23] = experiment: Antiinflammatory activity in sc dosed mouse assessed as inhibition of LPS-induced TNFalpha upregulation measured 2 hrs after LPS challenge; assay type: functional

C-C chemokine receptor type 2 (Homo sapiens), sequence (P41597 whole entry, looked up): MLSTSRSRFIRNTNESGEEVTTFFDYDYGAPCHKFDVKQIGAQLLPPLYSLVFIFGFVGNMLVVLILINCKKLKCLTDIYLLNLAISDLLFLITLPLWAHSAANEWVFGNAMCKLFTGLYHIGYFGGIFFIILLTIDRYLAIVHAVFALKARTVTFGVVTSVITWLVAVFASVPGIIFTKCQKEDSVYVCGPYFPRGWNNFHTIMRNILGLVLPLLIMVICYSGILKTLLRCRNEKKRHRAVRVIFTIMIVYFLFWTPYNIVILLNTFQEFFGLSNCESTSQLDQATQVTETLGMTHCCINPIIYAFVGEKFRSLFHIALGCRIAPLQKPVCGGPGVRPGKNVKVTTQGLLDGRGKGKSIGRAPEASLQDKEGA
C-X-C chemokine receptor type 4 (Homo sapiens), sequence (P61073 whole entry): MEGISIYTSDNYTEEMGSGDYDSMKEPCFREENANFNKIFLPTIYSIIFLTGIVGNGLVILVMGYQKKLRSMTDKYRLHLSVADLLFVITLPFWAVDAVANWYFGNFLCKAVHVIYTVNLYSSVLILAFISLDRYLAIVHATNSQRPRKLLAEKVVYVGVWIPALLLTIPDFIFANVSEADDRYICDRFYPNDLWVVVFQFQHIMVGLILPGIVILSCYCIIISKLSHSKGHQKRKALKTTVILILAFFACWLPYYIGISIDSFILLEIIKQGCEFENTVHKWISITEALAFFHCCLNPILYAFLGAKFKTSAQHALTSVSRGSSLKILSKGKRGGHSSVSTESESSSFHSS
C-C chemokine receptor type 5 (Homo sapiens), sequence (P51681 whole entry, looked up): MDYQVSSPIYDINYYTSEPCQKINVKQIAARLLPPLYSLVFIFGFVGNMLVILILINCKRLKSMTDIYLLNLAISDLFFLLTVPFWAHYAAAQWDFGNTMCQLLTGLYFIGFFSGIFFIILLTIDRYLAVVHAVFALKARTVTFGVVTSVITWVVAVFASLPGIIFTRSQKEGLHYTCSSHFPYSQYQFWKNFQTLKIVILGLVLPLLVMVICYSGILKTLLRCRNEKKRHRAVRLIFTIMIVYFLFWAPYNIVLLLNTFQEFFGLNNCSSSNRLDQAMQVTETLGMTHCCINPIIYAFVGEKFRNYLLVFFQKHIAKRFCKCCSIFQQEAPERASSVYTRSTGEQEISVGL

inhibition [4]: 81%
inhibition [5]: 43%
inhibition [8]: 112%
inhibition [9]: 111%
inhibition [13]: 16.5%
inhibition [17]: 107%
ED50 [20]: 0.09 nM
inhibition [21]: 53.5%
SMILES: CCCCCCCCCCC(C)(C)C(=O)N[C@H]1CCCCNC1=O
inhibition [1]: 20%
Activity (THP-1 [2]): 1602%
fold change (FC) (THP-1 [3]): 1.04
inhibition at 0.1 µM [6]: 128%
inhibition at 1 µM [7]: 122%
inhibition (INH) (Mus musculus [10]): 57%
inhibition (INH) (Mus musculus [11]): 12%
inhibition (INH) (Mus musculus [12]): 67%
inhibition (INH) (Mus musculus [14]): 70%
inhibition (INH) (Mus musculus [15]): 18%
inhibition (INH) (Mus musculus [16]): 65%
ED50 [18]: > 1000 nM
inhibition at 0.01 µM [19]: 121%
inhibition at 10 pM [22]: -12%
ED50 (Mus musculus [23]): 0.15 µg/kg
